According to ChEMBL document CHEMBL5357040, “Synthesis and migrastatic activity of cytochalasin analogues lacking a macrocyclic moiety” (RSC Med Chem, 2024):
Active and inactive are the calls of the source. The calls are words filed in the database; no cut-off is given here.

Tests used:
[1] = tested on: BLM; experiment: Migrastatic activity against human BLM cells assessed as decrease in cell migration at 10 uM incubated for 24 hrs by spheroid invasion assay; format: functional, cell-based
In short: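 BLM spheroids formed over 2 days, embedded singly in 1.5 mg mL⁻¹ rat-tail type I collagen (1× DMEM, 1% FBS), polymerized at 37 °C, overlaid with medium; 10 μM treatment. Imaged at 0 and 24 h; invasiveness as spheroid area increase. Three independent experiments, ≥8 spheroids each; one-way ANOVA.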

[2] = tested on: HT-1080; experiment: Inhibition of actin in human HT-1080 cells assessed as effect on actin cytoskeleton at 10 uM incubated for 2 mins by fluorescence microscopic analysis; format: cell-based
In short: (§1)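 HT1080 cells on glass-bottom plates stained with SPY650-FastAct; untreated cells imaged every 20 s for 15 min, then compound (10 or 50 μM) added to same well and recorded 15 min at 20 s/frame by fluorescence time-lapse; actin cytoskeleton and morphology assessed from video.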

[3] = Inhibition of actin (unknown origin) polymerization at 10 uM by spectrophotometer analysis; conditions: Homo sapiens
In short: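 Pyrene-labelled actin (0.4 mg mL⁻¹) in G-buffer with compound at 10 μM or DMSO control; polymerization started with 10× actin polymerization buffer. Fluorescence (ex 360 nm, em 420 nm) followed over time until plateau.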

[4] = tested on: HT-1080; experiment: Inhibition of actin in human HT-1080 cells assessed as effect on actin cytoskeleton at 10 uM incubated for 5 mins by fluorescence microscopic analysis; format: cell-based; in short: as §1
[5] = tested on: HT-1080; experiment: Effect on cell morphology in human HT-1080 cells at 50 uM incubated for 5 mins by fluorescence microscopic analysis; format: functional, cell-based; in short: as §1

Compound | Activity [1] | inhibition [2] | inhibition [3] | inhibition [4] | Activity [5]
C=C1[C@@H](C)[C@H]2[C@H](Cc3ccccc3)NC(=O)[C@]23[C@H](OC(C)=O)/C=C/[C@@](C)(O)C(=O)[C@@H](C)C/C=C/[C@H]3[C@@H]1O | inactive | Active |  |  | 
COC(=O)[C@@]12C(=O)N[C@@H](Cc3ccccc3)[C@@H]1[C@H](C)[C@@](C)(Cl)[C@H](O)[C@@H]2CCOCCc1ccccc1 |  |  | Active |  | 
COC(=O)[C@@]12C(=O)N[C@@H](Cc3ccccc3)[C@@H]1[C@H](C)C(C)=C[C@@H]2CCCOCc1ccccc1 | Active |  | Active |  | 
C=C1[C@@H](C)[C@H]2[C@H](Cc3ccccc3)NC(=O)[C@@]2(C(=O)OC)[C@@H](CCOCCc2ccccc2)[C@@H]1O | Active | inactive | Active | Active | Active
C=C1[C@@H](C)[C@H]2[C@H](Cc3ccccc3)NC(=O)[C@]23OC(=O)/C=C/[C@H](O)CCC[C@@H](C)C/C=C/[C@H]3[C@@H]1O | inactive | Active |  |  | 
CC1=C[C@H](CCOCCc2ccccc2)[C@]2(CO)C(=O)N[C@@H](Cc3ccccc3)[C@@H]2[C@@H]1C | Active |  | Active |  | 
